Laboratory results as given in ChEMBL document CHEMBL5335790, “Design, synthesis and biological evaluation of novel 2,4-thiazolidinedione derivatives able to target the human BAG3 protein” (Eur J Med Chem, 2023).
The source made the active and inactive calls. The rule behind the calls is not given here.

Experiments:
[1] = target: T1, BAG family molecular chaperone regulator 3 (Homo sapiens, UniProt O95817); assay: Binding affinity to CM4 sensorchip immobilized glycosylated C-terminal His tagged human BAG3 transfected in HEK293T cells assessed as dissociation constant by SPR analysis
Outline: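 SPR single-cycle kinetics on CM4-immobilized HEK-293T-expressed BAG3-His. Increasing compound concentrations in PBS with 5% DMSO and 0.05% P20 were injected at 30 µL/min without regeneration between injections, with blank subtraction. Kd from steady-state analysis, reported as mean ± SEM and compared by Student t-test.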

HD-MB03 [2] = assay: Sensitization of chemotherapy induced cytotoxicity against human HD-MB03 cells assessed as inhibition of cell growth at 10 uM incubated for 72 hrs in presence of 0.12 unit of vincristine, etoposide, cisplatin, cyclophosphamide by resazurin dye based analysis (reference value: 51.43 +/- 1.17%); format: functional
[3] = Cytotoxicity against PHA stimulated human PBMC cells assessed as cell growth inhibition incubated for 72 hrs by MTT assay; format: toxicity, cell-based
HD-MB03 [4] = assay: Sensitization of chemotherapy induced cytotoxicity against human HD-MB03 cells assessed as inhibition of cell growth at 10 uM incubated for 72 hrs in presence of 1 unit of vincristine, etoposide, cisplatin, cyclophosphamide by resazurin dye based analysis (reference value: 91.53 +/- 1.15%); format: functional
HD-MB03 [5] = assay: Sensitization of chemotherapy induced cytotoxicity against human HD-MB03 cells assessed as inhibition of cell growth at 2.5 uM incubated for 72 hrs in presence of 1 unit of vincristine, etoposide, cisplatin, cyclophosphamide by resazurin dye based analysis (reference value: 91.53 +/- 1.15%); format: functional
HD-MB03 [6] = assay: Cytotoxicity against human HD-MB03 cells assessed as inhibition of cell growth at 1.25 uM incubated for 72 hrs by resazurin dye based analysis relative to control; format: functional
Outline: (§1)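 Resazurin viability in HD-MB03 cells, 2000/well, single-agent arm of the 6x6 matrix. Inhibitor was added 24 h after seeding, in a 6-point 2-fold series, duplicates, two independent experiments. After 72 h exposure, resazurin was added at 44 µM final for 3 h at 37 °C and fluorescence read at 590 nm. Viability normalized to 1 µM bortezomib and 0.5% DMSO controls.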

HD-MB03 [7] = assay: Cytotoxicity against human HD-MB03 cells assessed as inhibition of cell growth at 2.5 uM incubated for 72 hrs by resazurin dye based analysis relative to control; format: functional; outline: as §1
[8] = target: T1, BAG family molecular chaperone regulator 3; assay: Binding affinity to C-terminal His tagged human BAG3 transfected in HEK293T cells assessed as intermolecular nuclear overhauser effect mediated protein magnetization at 125 uM by waterLOGSY experiment; format: cell-based
Outline: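 Ligand-observed NMR in 50 mM sodium phosphate pH 7.8, 150 mM NaCl, 0.04% NaN3, 1.3% DMSO-d6, 5% D2O. Compound at 125 µM with 5 µM BAG3-His (HEK-293T expressed, purified by IMAC and SEC), each also run without protein. WaterLOGSY used 240 scans, 1.5 s mixing and water inversion at 4.7 ppm. STD used 256 scans with protein saturation at 0.4 ppm.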

HD-MB03 [9] = assay: Induction of apoptosis in human HD-MB03 cells assessed as increase in total apoptotic cells at 20 uM incubated for 24 hrs in presence of chloroquine by Annexin V-FITC/PI staining based cytofluorimetric analysis; format: functional, cell-based
Outline: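 HD-MB03 cells exposed to 20 µM with or without chloroquine for 24 h, then stained with annexin V-FITC and PI for flow cytometry. Mean ± SEM of three independent experiments.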

HD-MB03 [10] = assay: Induction of apoptosis in human HD-MB03 cells assessed as membrane blebbing at 20 uM incubated for 24 hrs in presence of chloroquine by bright field imaging analysis; format: functional, cell-based
RS4-11 = assay: Antiproliferative activity against human RS4-11 cells assessed as cell growth inhibition incubated for 72 hrs by resazurin dye based analysis; format: functional
Outline: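 Cells seeded at 2000/well, treated 24 h later with compounds in a 6-point 2-fold dose series, duplicate wells, two independent experiments. After 72 h, resazurin was added at 44 µM final for 3 h at 37 °C and fluorescence was read at 590 nm. Viability was normalized to 1 µM bortezomib (positive) and 0.5% DMSO (negative) controls. GI50 is the mean ± SEM of dose-response curves.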

HD-MB03 [11] = assay: Sensitization of chemotherapy induced cytotoxicity against human HD-MB03 cells assessed as inhibition of cell growth at 20 uM incubated for 72 hrs in presence of 2 unit of vincristine, etoposide, cisplatin, cyclophosphamide by resazurin dye based analysis (reference value: 97.7 +/- 1.3%); format: functional
HD-MB03 [12] = assay: Sensitization of chemotherapy induced cytotoxicity against human HD-MB03 cells assessed as inhibition of cell growth at 1.25 uM incubated for 72 hrs in presence of 0.12 unit of vincristine, etoposide, cisplatin, cyclophosphamide by resazurin dye based analysis (reference value: 51.43 +/- 1.17%); format: functional
[13] = target: T1, BAG family molecular chaperone regulator 3; assay: Binding affinity to CM4 sensorchip immobilized C-terminal His tagged human BAG3 transfected in HEK293T cells assessed as binding capacity at 50 uM by SPR analysis
Outline: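 SPR screen on BAG3-His amine-coupled to a CM4 chip at 60 µg/mL in pH 2.8 acetate. Compound at 50 µM in PBS with 5% DMSO and 0.05% P20 was injected for 90 s at 30 µL/min, then washed. Chip regenerated with 10 mM glycine pH 3. Bound RU read at equilibrium against a void flow cell; 3–10 repeats, mean ± SEM.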

HD-MB03 [14] = assay: Induction of cell cycle arrest in human HD-MB03 cells assessed as accumulation of cells at G2/M phase at 10 uM incubated for 72 hrs by RNase/PI staining based cytofluorimetric analysis (reference value: 4.4%); format: functional
HD-MB03 [15] = assay: Cytotoxicity against human HD-MB03 cells assessed as inhibition of cell growth at 20 uM incubated for 72 hrs by resazurin dye based analysis relative to control; format: functional; outline: as §1
HD-MB03 [16] = assay: Sensitization of chemotherapy induced cytotoxicity against human HD-MB03 cells assessed as inhibition of cell growth at 1.25 uM incubated for 72 hrs in presence of 0.5 unit of vincristine, etoposide, cisplatin, cyclophosphamide by resazurin dye based analysis (reference value: 83.74+/- 0.54%); format: functional
HD-MB03 [17] = assay: Sensitization of chemotherapy induced cytotoxicity against human HD-MB03 cells assessed as inhibition of cell growth at 2.5 uM incubated for 72 hrs in presence of 0.12 unit of vincristine, etoposide, cisplatin, cyclophosphamide by resazurin dye based analysis (reference value: 51.43 +/- 1.17%); format: functional
HD-MB03 [18] = assay: Induction of cell cycle arrest in human HD-MB03 cells assessed as accumulation of cells at G1 phase at 10 uM incubated for 48 hrs by RNase/PI staining based cytofluorimetric analysis (reference value: 54.7%); format: functional
HD-MB03 [19] = assay: Sensitization of chemotherapy induced cytotoxicity against human HD-MB03 cells assessed as inhibition of cell growth at 5 uM incubated for 72 hrs in presence of 0.5 unit of vincristine, etoposide, cisplatin, cyclophosphamide by resazurin dye based analysis (reference value: 83.74+/- 0.54%); format: functional

T1 sequence (O95817 whole entry): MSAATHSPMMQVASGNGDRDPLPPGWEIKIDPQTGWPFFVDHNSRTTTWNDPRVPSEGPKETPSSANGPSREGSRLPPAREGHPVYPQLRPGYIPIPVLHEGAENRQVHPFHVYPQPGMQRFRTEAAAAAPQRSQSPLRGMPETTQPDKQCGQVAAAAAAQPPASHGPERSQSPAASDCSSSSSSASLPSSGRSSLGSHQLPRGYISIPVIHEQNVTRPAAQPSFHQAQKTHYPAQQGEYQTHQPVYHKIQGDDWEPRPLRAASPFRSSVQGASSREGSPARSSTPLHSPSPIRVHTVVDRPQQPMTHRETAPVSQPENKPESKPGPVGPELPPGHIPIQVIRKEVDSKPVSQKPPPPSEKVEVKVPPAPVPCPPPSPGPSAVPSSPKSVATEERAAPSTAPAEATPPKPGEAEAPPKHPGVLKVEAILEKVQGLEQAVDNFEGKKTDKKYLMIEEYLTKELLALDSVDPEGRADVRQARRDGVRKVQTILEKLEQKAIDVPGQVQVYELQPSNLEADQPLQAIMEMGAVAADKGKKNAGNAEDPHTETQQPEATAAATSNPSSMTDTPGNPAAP

For `CC(C(=O)N1CCOCC1)N1C(=O)S/C(=C\c2cccc(O)c2O)C1=O` (racemic), the Kd [1] was 45 µM, the inhibition at 10 µM (HD-MB03 [2]) was 75.8% and the GI50 at 72 h [3] was > 100 µM. It also gave an inhibition at 10 µM (HD-MB03 [4]) of 92%, an inhibition at 2.5 µM (HD-MB03 [5]) of 92% and an inhibition at 1.25 µM (HD-MB03 [6]) of -11.8%. For the same compound, the inhibition at 2.5 µM (HD-MB03 [7]) was -8.3%, the Activity [8] was “Active” and the Activity (HD-MB03 [9]) was “Active”. For the same compound, the Activity (HD-MB03 [10]) was “Active”, the GI50 (RS4-11) was 6.7 µM and the inhibition at 20 µM (HD-MB03 [11]) was 90.5%. For the same compound, the inhibition at 1.25 µM (HD-MB03 [12]) was 47.7%, the Activity [13] was > 5 RU and the Activity (HD-MB03 [14]) was 1.2%. It also gave an inhibition at 20 µM (HD-MB03 [15]) of 52.9%, an inhibition at 1.25 µM (HD-MB03 [16]) of 82.7% and an inhibition at 2.5 µM (HD-MB03 [17]) of 53.4%. The Activity (HD-MB03 [18]) was 52.45% and the inhibition at 5 µM (HD-MB03 [19]) was 88.4%.
